IC50 data for two molecules are collected here from BindingDB's records for doi:10.1016/j.bmcl.2019.126908 (University of California Davis, 2020).

The pIC50 is −log10 of the IC50, conventionally taken in molar units.

Each structure is given as a SMILES string. pIC50: −log10 of the molar value.

The assay deals with T1, Bifunctional epoxide hydrolase 2 (Homo sapiens, UniProt P34913).
T1 sequence (P34913 whole entry): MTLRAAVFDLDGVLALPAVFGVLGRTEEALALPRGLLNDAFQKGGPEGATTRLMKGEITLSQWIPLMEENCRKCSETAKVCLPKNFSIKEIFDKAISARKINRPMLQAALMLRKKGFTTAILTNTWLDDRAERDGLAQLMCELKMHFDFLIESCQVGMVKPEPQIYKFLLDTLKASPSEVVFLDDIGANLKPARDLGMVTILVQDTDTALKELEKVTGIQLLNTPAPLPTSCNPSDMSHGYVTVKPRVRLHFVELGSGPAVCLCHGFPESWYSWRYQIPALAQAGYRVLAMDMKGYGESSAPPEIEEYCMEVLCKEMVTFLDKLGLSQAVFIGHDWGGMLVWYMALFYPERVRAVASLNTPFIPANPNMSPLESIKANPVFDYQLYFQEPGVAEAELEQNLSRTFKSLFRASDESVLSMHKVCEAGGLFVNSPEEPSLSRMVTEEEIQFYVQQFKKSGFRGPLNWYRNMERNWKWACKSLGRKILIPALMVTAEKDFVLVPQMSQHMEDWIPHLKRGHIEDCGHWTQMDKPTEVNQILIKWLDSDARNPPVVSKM
Put plainly: Inhibition of human soluble epoxide hydrolase by kinetic fluorescent assay. The procedure, abridged:
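Kinetic fluorescent read-out; each value is the mean of three separate experiments.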

`CC(NC(=O)Nc1ccccc1F)C12CC3CC(CC(C3)C1)C2` (configuration not stated) gave a negative-log IC50 (pIC50) of 7.25.

`O=C(Nc1ccc(C23CC4CC(CC(C4)C2)C3)cc1)Nc1ccccc1F`: the pIC50 is 7.03. This pIC50 lies 0.22 log units lower than the previous one.
